High-throughput results as filed in PubChem.
SENP6 block – inhibitors of human SENP6 protease | Q9GZR1 | Recombinant SENP6 catalytic domain, aminoluciferin luminescence | inhibition, % at 10 µM | 1.8% of 330,000 active | AID 2599;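 active means inhibition above about 50% at the single tested dose, limit read from the data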;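 further: plate controls were DMSO wells with enzyme for no effect and DMSO wells lacking enzyme for full effect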
Target sequence (Q9GZR1 628-1112 limits assumed): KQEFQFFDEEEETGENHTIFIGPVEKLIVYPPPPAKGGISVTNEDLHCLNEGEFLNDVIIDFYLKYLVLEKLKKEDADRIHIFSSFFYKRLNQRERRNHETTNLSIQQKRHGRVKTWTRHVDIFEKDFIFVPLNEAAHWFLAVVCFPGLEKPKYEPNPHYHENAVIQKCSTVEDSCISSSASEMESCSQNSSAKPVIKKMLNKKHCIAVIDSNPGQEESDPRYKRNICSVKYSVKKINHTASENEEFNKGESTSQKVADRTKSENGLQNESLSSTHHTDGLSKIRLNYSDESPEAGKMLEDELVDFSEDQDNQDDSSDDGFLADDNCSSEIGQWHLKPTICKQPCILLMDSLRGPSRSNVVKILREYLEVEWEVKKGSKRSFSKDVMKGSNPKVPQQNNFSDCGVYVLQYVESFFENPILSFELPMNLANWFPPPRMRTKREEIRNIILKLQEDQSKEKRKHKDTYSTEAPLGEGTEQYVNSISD
SENP1 FRET inh – SENP1 (human) catalytic domain inhibition. recombinant SENP1 catalytic domain, CyPet-SUMO1-YPet FRET cleavage. inhibition, % at 10 µM. 0.21% of 360,000 active. AID 624204. Q9P0U3;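 active means inhibition at least 30% at 10 µM, raw YFP signal under a set limit, fluorescence ratio 0.5 to 1.5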;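 further: 0% = enzyme with DMSO and 100% = no enzyme wells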
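Material – human SENP1 catalytic domain · Input – SENP1 enzyme, 20 pM final · Compound dosing – single concentration of 10 µM compound, 0.5% DMSO final · Timing – enzyme reaction for 50 min at room temperature, dark · Measured by – FRET fluorescence in CFP and YFP emission channels · Control set – no-enzyme wells low, DMSO-plus-enzyme wells high control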
SENP8 block-1 – inhibitors of human SENP8 protease. purified SENP8, Z-RLRGG-aminoluciferin cleavage, luminescence. inhibition, % at 10 µM. Q96LD8. 1.2% of 330,000 active; in the data active means inhibition above about 50%
Platelet DG rel – modulates dense granule release in human platelets. 0.22% of 300,000 active. human platelet-rich plasma, SFLLRN dense granule ATP release, luminescence. AID 1663. inhibition, %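 (compounds screened at 7.5 µM in platelet-rich plasma)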;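 active means mean replicate score, as percent of positive control, at or above 50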
SENP8 block-2 – blocks human SENP8 cleavage of Nedd8 substrate | Q96LD8 | recombinant SENP8, Nedd8 substrate fluorescence | inhibition, % at 20 µM | 0.64% of 360,000 active; in the data active means inhibition mostly above about 40%, no sharp cut-off; inactive means mostly below about 27%
SENP7 inh – SENP7 protease inhibition. Q9BQF6. inhibition, % at 5 µM. 1.5% of 330,000 active. recombinant SENP7, Z-RLRGG-aminoluciferin luminescence, 40 min;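 active means inhibition above about 50% at the single test dose, limit read from the data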;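 further: plate controls were DMSO with enzyme for no effect and no enzyme buffer wells for full effect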
SENP8 confirm – confirmation of human SENP8 protease inhibitors. Recombinant SENP8, Z-RLRGG-aminoluciferin luminescence, 60 min. 40% of 6,200 active. shares compounds with SENP7 inh. inhibition, % at 12.5 µM;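 active means mean inhibition across replicates above about 50%, limit read from the data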
SENP6 conf – confirmation of human SENP6 protease inhibitors; shares compounds with SENP7 inh; recombinant SENP6, Z-RLRGG-aminoluciferin luminescence; inhibition, % at 12.5 µM; 58% of 6,200 active; AID 488915
SENP7 conf – confirmation of human SENP7 protease inhibitors; shares compounds with SENP7 inh; recombinant SENP7, Z-RLRGG-aminoluciferin luminescence, 40 min; inhibition, % at 12.5 µM; 69% of 6,200 active
Casp3 SENP sel – selectivity test for SENP inhibitors: human caspase-3 inhibition | shares compounds with SENP7 inh | inhibition, % at 12.5 µM | AID 488918 | 60% of 6,200 active | purified caspase-3, Z-DEVD-aminoluciferin luminescence, 60 min;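 active means mean inhibition above about 50%, limit read from the data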;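 further: plate controls were enzyme with DMSO for no effect and wells without caspase-3 for full effect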
Target sequence (P42574 28-227 limits assumed): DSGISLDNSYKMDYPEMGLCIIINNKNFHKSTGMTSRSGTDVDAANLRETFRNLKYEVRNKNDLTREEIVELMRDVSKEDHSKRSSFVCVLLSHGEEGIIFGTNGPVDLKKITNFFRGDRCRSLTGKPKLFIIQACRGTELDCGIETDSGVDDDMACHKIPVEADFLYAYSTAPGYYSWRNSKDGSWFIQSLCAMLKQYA
SENP luc ctr – interferes with luciferase luminescence in SENP counter-screen; Pre-incubated SENP8/Z-RLRGG-aminoluciferin, luciferase luminescence interference; inhibition, % at 12.5 µM; shares compounds with SENP7 inh; 39% of 6,200 active; AID 488919;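 active means mean inhibition above about 50% when retested at one dose, limit read from the data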;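 further: plate controls were DMSO wells with completed reaction for no effect and substrate without enzyme for full effect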
Starred values were filed as active, the others as inactive. Shown are actives, neighbours in structure and some others; about 2.6% of the full set was active somewhere.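 How the source made its calls, unless noted: active means mean inhibition above about 50% in the one-dose retest (limit read from the data); inactive means the rest.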

For COc1ccc(NC(=O)C2(C)Cc3c(-c4cccc(C(N)=O)c4)ccnc3O2)cc1 (centres undefined) the results were SENP1 FRET inh -0.7 and SENP8 block-2 2.8.
`Brc1ccc(-c2noc(-c3ccccn3)n2)o1` gave SENP6 block 85.3*, SENP1 FRET inh -2.4, SENP8 block-1 86.2*, Platelet DG rel 10.1, SENP8 block-2 22.8, SENP7 inh 91.1*, SENP8 confirm 40.4, SENP6 conf 86.3*, SENP7 conf 98.6*, Casp3 SENP sel 93.1* and SENP luc ctr 38.8.
Nc1c(N(CCC2=CCCCC2)C(=O)Cc2ccccc2F)c(=O)[nH]c(=O)n1Cc1ccccc1 was read as SENP6 block 4.1, SENP1 FRET inh -10.3, SENP8 block-1 -0.3, SENP8 block-2 -4.8 and SENP7 inh 5.2.
Screening Cc1cccc2c1OCC/C2=N\NC(=O)COc1ccccc1Cl returned SENP6 block -40.9, SENP1 FRET inh 0.5, SENP8 block-1 -33.4, Platelet DG rel 2.0, SENP8 block-2 -215.7, SENP7 inh 72.6*, SENP8 confirm 8.5, SENP6 conf 6.5, SENP7 conf 3.4, Casp3 SENP sel -3.3 and SENP luc ctr -8.3.
For O=c1oc(-c2ccccc2)cc2ccccc12 the results were SENP1 FRET inh 0.9 and SENP8 block-2 15.5.
For Cn1c(-c2nnn(-c3ccc(F)cc3)n2)cc2ccccc21 the results were SENP6 block 52.4*, SENP8 block-1 39.1, Platelet DG rel -3.0, SENP7 inh 11.3, SENP8 confirm 17.3, SENP6 conf 9.7, SENP7 conf 13.2, Casp3 SENP sel 7.8 and SENP luc ctr -4.5.
`O=C(/C=C/Nc1ccccc1F)c1cccs1` gave SENP6 block 95.8*, SENP1 FRET inh -37.4, SENP8 block-1 96.2*, Platelet DG rel 48.5, SENP8 block-2 -78.9, SENP7 inh 100.0*, SENP8 confirm 97.2*, SENP6 conf 99.8*, SENP7 conf 102.8*, Casp3 SENP sel 97.5* and SENP luc ctr 96.6*.
Screening CC(OC(=O)C1CSC2(C)CCC(=O)N12)C(=O)Nc1ccc(F)cc1 (centres undefined) returned SENP6 block -22.3, SENP1 FRET inh 0.4, SENP8 block-1 -12.7, SENP8 block-2 11.8 and SENP7 inh -1.1.
For CN(CCCn1ccc(NC(=O)OCc2ccccc2)nc1=O)Cc1ccco1 the results were SENP1 FRET inh 0.4 and SENP8 block-2 19.6.
Screening O=c1oc(C2(O)CCCCC2)cc2ccccc12 returned SENP6 block -16.1, SENP1 FRET inh 2.5, SENP8 block-1 -3.1, SENP8 block-2 9.1 and SENP7 inh -6.0.
`O=C(c1ccc([N+](=O)[O-])s1)N1CCCc2ccccc21` gave SENP6 block -5.6, SENP1 FRET inh 1.7, SENP8 block-1 4.1, Platelet DG rel -7.3, SENP8 block-2 28.8 and SENP7 inh 3.7.
COc1ccc(NC(=O)Nc2ccc(F)cc2F)cc1 was read as SENP6 block 74.3*, SENP1 FRET inh 1.4, SENP8 block-1 59.5*, Platelet DG rel 11.7, SENP8 block-2 6.0, SENP7 inh 80.4*, SENP8 confirm 57.9*, SENP6 conf 71.1*, SENP7 conf 92.7*, Casp3 SENP sel 80.4* and SENP luc ctr 26.5.
For Cc1ccc(NC(=O)/C(Cl)=C/c2ccccc2)cc1C the results were SENP6 block 86.2*, SENP1 FRET inh 1.5, SENP8 block-1 67.0*, Platelet DG rel 0.0, SENP8 block-2 13.8, SENP7 inh 80.7*, SENP8 confirm 2.0, SENP6 conf 80.5*, SENP7 conf 95.5*, Casp3 SENP sel 53.7* and SENP luc ctr 37.4.
Screening O=C(CCCN1C(=O)/C(=C\c2ccccc2)SC1=S)Nc1cccc(C(=O)O)c1 returned SENP6 block 63.2*, SENP1 FRET inh 1.6, SENP8 block-1 37.8, Platelet DG rel -1.9, SENP8 block-2 23.7, SENP7 inh -0.1, SENP8 confirm 43.4, SENP6 conf 48.0, SENP7 conf 36.6, Casp3 SENP sel 23.5 and SENP luc ctr 5.5.
O=C(Cc1ccccc1)c1ccc2c(c1)OCCO2 was read as SENP6 block 73.4*, SENP1 FRET inh 0.3, SENP8 block-1 71.1*, Platelet DG rel 23.4, SENP8 block-2 2.6, SENP7 inh 69.0*, SENP8 confirm 69.5*, SENP6 conf 65.2*, SENP7 conf 91.4*, Casp3 SENP sel 78.2* and SENP luc ctr 75.5*.
`Cc1ccccc1NC(=O)/C=C/c1cccs1` gave SENP6 block -6.0, SENP1 FRET inh 2.0, SENP8 block-1 23.2, Platelet DG rel 35.5, SENP8 block-2 2.7, SENP7 inh 62.8*, SENP8 confirm 51.7*, SENP6 conf 51.1*, SENP7 conf 85.5*, Casp3 SENP sel 79.5* and SENP luc ctr 70.1*.
COc1ccc(C)cc1Nc1n[n+](-c2ccccc2)c(-c2ccc(NC(C)=O)cc2)s1 was read as SENP6 block -17.7, SENP1 FRET inh 4.3, SENP8 block-1 -6.2, Platelet DG rel 1.4, SENP8 block-2 -7.9 and SENP7 inh 5.8.
O=C(Nc1ccc(OCc2ccccc2)cc1)c1cccc([N+](=O)[O-])c1 was read as SENP6 block -4.4, SENP1 FRET inh 2.7, SENP8 block-1 -9.3, Platelet DG rel -1.4, SENP8 block-2 15.9, SENP7 inh 56.3*, SENP8 confirm -6.7, SENP6 conf -3.9, SENP7 conf 5.6, Casp3 SENP sel 5.2 and SENP luc ctr -4.9.
`COCCNC(=S)Nc1cc2oc3ccccc3c2cc1OC` gave SENP6 block 5.2, SENP1 FRET inh 2.4, SENP8 block-1 0.7, Platelet DG rel -6.7, SENP8 block-2 -14.2 and SENP7 inh -5.5.
